Data on one molecule can be found in the M2OR odorant receptor database.

The target of this assay is T1, OR10H1 (Homo sapiens) (UniProt Q9Y4A9).
T1 sequence (whole entry): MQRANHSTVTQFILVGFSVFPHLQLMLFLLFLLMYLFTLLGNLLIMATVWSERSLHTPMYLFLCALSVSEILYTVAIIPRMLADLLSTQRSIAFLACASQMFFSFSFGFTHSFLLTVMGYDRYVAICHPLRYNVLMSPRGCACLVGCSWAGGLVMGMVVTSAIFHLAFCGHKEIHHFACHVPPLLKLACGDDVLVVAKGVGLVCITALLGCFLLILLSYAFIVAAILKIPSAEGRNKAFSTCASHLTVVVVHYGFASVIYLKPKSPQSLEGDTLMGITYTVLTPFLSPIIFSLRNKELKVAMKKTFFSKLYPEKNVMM
Conditions: stereoisomer not certain. The essentials: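 Transient luciferase assays in mammalian cell lines were common, though methods varied by source. The values come from published papers and their supplementary material, with extra details from the original authors when needed. Responsive refers to a measured signal the original authors judged statistically different from baseline, and non-responsive (inactive) to the remainder.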
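Also: active if original authors judged signal statistically different from baseline.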

`c1ccccc1`: the “odorant receptor agonist call” value was “inactive”.
